# Data as given in ChEMBL document CHEMBL5724801, “EUbOPEN Chemogenomics Library - Multiplex” (2024).
# Values joined by “and” are separate entries in the source; they are usually repeats but may differ in a detail not shown here. Identical values can stand only once.
# System: HEK-293T
# Assay: Multiplex assay against HEK293T
# Type: toxicity, cell-based
# Conditions: human, 12 h, 1 µM, compound concentration 1 uM
# Summary of the method: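 Live cells were stained at seeding with Hoechst33342, BioTracker Green Microtubule Cytoskeleton Dye, MitoTracker Red and Annexin V Alexa Fluor 680. Following compound addition, they were imaged on a CQ1 microscope at 37°C and 5% CO2 and gated by CellPathfinder machine learning into Hoechst high-intensity objects or normal cells, with normal cells split into healthy, pyknosed or fragmented nuclei and pyknosed cells into mitotic or apoptotic. Tubulin, mitochondrial-mass and membrane-permeability phenotypes are per cents of healthy-nucleus cells.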
SMILES,Population Apoptotic (%),Population Fragmented Nuclei (%),Population Hoechst High Intensity Objects (%),Population Membrane Permeable-Phenotype (%),Population Mitochondria Different-Phenotype (%),Population Mitotic Cells (%),Population Normal (%),Population Pyknosed Nuclei (%),Population Tubulin-Different-Phenotype (%),Total Cell Count
C=CC(=O)Nc1cc(Nc2nccc(-n3cc(CN(C)C)c(-c4ccccc4)n3)n2)c(OC)cc1N1CCOCC1 [LAZERTINIB],14.72% and 15.96%,1.35% and 8.26%,0.67% and 0%,0.77% and 5.88%,33.85% and 11.76%,85.28% and 84.04%,99.33% and 100%,54.88% and 77.69%,31.54% and 82.35%,299 and 121
N#Cc1ccnc(Nc2cc(C3CCN(C4COC4)CC3)cc(N3CCC(F)(F)C3)n2)c1,18.37% and 8.2%,1.49% and 2.08%,0.98% and 0%,0%,,81.63% and 91.8%,99.02% and 100%,72.77% and 84.72%,32.69% and 42.11%,204 and 144
CC(C)(O)c1cnc(N2C[C@@]3(CCC[C@](C)(Cn4cnc5ccc(C#N)cc54)C3)OC2=O)cn1 [GSK2798745],8.76% and 9.45%,1.42% and 8.48%,0%,0% and 4.17%,40% and 37.5%,91.24% and 90.55%,100%,38.92% and 76.97%,,352 and 165
COc1cc2nc(N3CCN(C(=O)COc4c(OC)cccc4C(C)C)CC3)nc(N)c2cc1OC.Cl.Cl,35% and 46%,12% and 8%,5% and 4%,0%,48% and 58%,64% and 53%,94% and 95%,9%,23% and 18%,402 and 365

# Same assay, conditions: human, 12 h, 1 µM, compound concentration 1 uM
row,SMILES,Population Healthy Nuclei (%)
1,N#Cc1ccnc(Nc2cc(C3CCN(C4COC4)CC3)cc(N3CCC(F)(F)C3)n2)c1,25.74% and 13.19%
2,COc1cc2nc(N3CCN(C(=O)COc4c(OC)cccc4C(C)C)CC3)nc(N)c2cc1OC.Cl.Cl,77% and 81%

# Same assay, conditions: human, 12 h, 10 µM, compound concentration 10 uM
SMILES,Population Apoptotic (%),Population Fragmented Nuclei (%),Population Healthy Nuclei (%),Population Hoechst High Intensity Objects (%),Population Membrane Permeable-Phenotype (%),Population Mitochondria Different-Phenotype (%),Population Mitotic Cells (%),Population Normal (%),Population Pyknosed Nuclei (%),Population Tubulin-Different-Phenotype (%)
C=CC(=O)Nc1cc(Nc2nccc(-n3cc(CN(C)C)c(-c4ccccc4)n3)n2)c(OC)cc1N1CCOCC1 [LAZERTINIB],22.22% and 29.59%,3.83% and 10%,22.97% and 8.33%,0.48% and 0%,0%,47.92% and 60%,77.78% and 70.41%,99.52% and 100%,73.21% and 81.67%,75% and 80%
N#Cc1ccnc(Nc2cc(C3CCN(C4COC4)CC3)cc(N3CCC(F)(F)C3)n2)c1,23.38% and 27.5%,5.2% and 14.04%,20.07% and 15.79%,0.37% and 0.87%,,,76.62% and 72.5%,99.63% and 99.13%,74.72% and 70.18%,
CC(C)(O)c1cnc(N2C[C@@]3(CCC[C@](C)(Cn4cnc5ccc(C#N)cc54)C3)OC2=O)cn1 [GSK2798745],8.93% and 6.72%,1.58% and 0.69%,45.43% and 17.24%,0.63% and 0%,0%,36.11% and 20%,91.07% and 93.28%,99.37% and 100%,53% and 82.07%,24.31% and 48%
COc1cc2nc(N3CCN(C(=O)COc4c(OC)cccc4C(C)C)CC3)nc(N)c2cc1OC.Cl.Cl,52% and 57%,13% and 14%,69% and 67%,25% and 18%,1% and 3%,74% and 66%,48% and 42%,74% and 81%,17% and 18%,81% and 66%

# Same assay, conditions: human, 12 h, 10 µM, compound concentration 10 uM
row,SMILES,Total Cell Count
1,C=CC(=O)Nc1cc(Nc2nccc(-n3cc(CN(C)C)c(-c4ccccc4)n3)n2)c(OC)cc1N1CCOCC1 [LAZERTINIB],210 and 120
2,N#Cc1ccnc(Nc2cc(C3CCN(C4COC4)CC3)cc(N3CCC(F)(F)C3)n2)c1,270 and 230
3,CC(C)(O)c1cnc(N2C[C@@]3(CCC[C@](C)(Cn4cnc5ccc(C#N)cc54)C3)OC2=O)cn1 [GSK2798745],319 and 145
4,COc1cc2nc(N3CCN(C(=O)COc4c(OC)cccc4C(C)C)CC3)nc(N)c2cc1OC.Cl.Cl,386 and 286

# Same assay, conditions: human, 24 h, 1 µM, compound concentration 1 uM
SMILES,Population Apoptotic (%),Population Fragmented Nuclei (%),Population Hoechst High Intensity Objects (%),Population Membrane Permeable-Phenotype (%),Population Mitochondria Different-Phenotype (%),Population Mitotic Cells (%),Population Normal (%),Population Pyknosed Nuclei (%),Population Tubulin-Different-Phenotype (%),Total Cell Count
C=CC(=O)Nc1cc(Nc2nccc(-n3cc(CN(C)C)c(-c4ccccc4)n3)n2)c(OC)cc1N1CCOCC1 [LAZERTINIB],15.83% and 31.58%,1.82% and 4.92%,0.45% and 0%,3.41% and 4.76%,36.18% and 52.38%,84.17% and 68.42%,99.55% and 100%,31.59% and 77.87%,50.85% and 47.62%,
N#Cc1ccnc(Nc2cc(C3CCN(C4COC4)CC3)cc(N3CCC(F)(F)C3)n2)c1,44.81% and 25.93%,1.81% and 1.57%,0.72% and 0.78%,2.56% and 0%,41.88% and 35.29%,55.19% and 74.07%,99.28% and 99.22%,55.8% and 85.04%,49.57% and 23.53%,278 and 128
CC(C)(O)c1cnc(N2C[C@@]3(CCC[C@](C)(Cn4cnc5ccc(C#N)cc54)C3)OC2=O)cn1 [GSK2798745],18.02% and 17.31%,0.94% and 3.7%,0%,2.88% and 0%,16.31% and 11.54%,81.98% and 82.69%,100%,,16.79% and 7.69%,
COc1cc2nc(N3CCN(C(=O)COc4c(OC)cccc4C(C)C)CC3)nc(N)c2cc1OC.Cl.Cl,35% and 42%,11% and 8%,5% and 2%,0%,27% and 44%,64% and 57%,95% and 97%,10% and 7%,19% and 16%,540 and 472

# Same assay, conditions: human, 24 h, 1 µM, compound concentration 1 uM
row,SMILES,Population Healthy Nuclei (%)
1,CC(C)(O)c1cnc(N2C[C@@]3(CCC[C@](C)(Cn4cnc5ccc(C#N)cc54)C3)OC2=O)cn1 [GSK2798745],78.24% and 32.1%
2,COc1cc2nc(N3CCN(C(=O)COc4c(OC)cccc4C(C)C)CC3)nc(N)c2cc1OC.Cl.Cl,77% and 84%

# Same assay, conditions: human, 24 h, 10 µM, compound concentration 10 uM
SMILES,Population Apoptotic (%),Population Fragmented Nuclei (%),Population Healthy Nuclei (%),Population Hoechst High Intensity Objects (%),Population Membrane Permeable-Phenotype (%),Population Mitotic Cells (%),Population Normal (%),Population Pyknosed Nuclei (%),Population Tubulin-Different-Phenotype (%),Total Cell Count
C=CC(=O)Nc1cc(Nc2nccc(-n3cc(CN(C)C)c(-c4ccccc4)n3)n2)c(OC)cc1N1CCOCC1 [LAZERTINIB],46.43% and 51.06%,3.95% and 6.25%,22.37% and 9.82%,1.3% and 0%,1.96% and 0%,53.57% and 48.94%,98.7% and 100%,73.68% and 83.93%,100% and 54.55%,231 and 112
N#Cc1ccnc(Nc2cc(C3CCN(C4COC4)CC3)cc(N3CCC(F)(F)C3)n2)c1,63.77% and 56.46%,4.87% and 13.57%,17.6% and 19.91%,0.74% and 0%,0% and 9.09%,36.23% and 43.54%,99.26% and 100%,77.53% and 66.52%,,269 and 221
CC(C)(O)c1cnc(N2C[C@@]3(CCC[C@](C)(Cn4cnc5ccc(C#N)cc54)C3)OC2=O)cn1 [GSK2798745],17.91% and 14.14%,2.04% and 1.31%,63.87% and 33.99%,0%,0.8% and 0%,82.09% and 85.86%,100%,34.1% and 64.71%,37.85% and 13.46%,393 and 153
COc1cc2nc(N3CCN(C(=O)COc4c(OC)cccc4C(C)C)CC3)nc(N)c2cc1OC.Cl.Cl,42% and 51%,14% and 13%,64% and 59%,29% and 39%,2%,57% and 48%,70% and 60%,21% and 27%,69% and 63%,498 and 286

# Same assay, conditions: human, 24 h, 10 µM, compound concentration 10 uM
row,SMILES,Population Mitochondria Different-Phenotype (%)
1,CC(C)(O)c1cnc(N2C[C@@]3(CCC[C@](C)(Cn4cnc5ccc(C#N)cc54)C3)OC2=O)cn1 [GSK2798745],27.09% and 9.62%
2,COc1cc2nc(N3CCN(C(=O)COc4c(OC)cccc4C(C)C)CC3)nc(N)c2cc1OC.Cl.Cl,68% and 72%

# Same assay, conditions: human, 48 h, 1 µM, compound concentration 1 uM
SMILES,Population Apoptotic (%),Population Fragmented Nuclei (%),Population Healthy Nuclei (%),Population Hoechst High Intensity Objects (%),Population Membrane Permeable-Phenotype (%),Population Mitochondria Different-Phenotype (%),Population Mitotic Cells (%),Population Normal (%),Population Pyknosed Nuclei (%),Population Tubulin-Different-Phenotype (%)
C=CC(=O)Nc1cc(Nc2nccc(-n3cc(CN(C)C)c(-c4ccccc4)n3)n2)c(OC)cc1N1CCOCC1 [LAZERTINIB],12.5% and 24.32%,3.16% and 5.04%,82.41% and 41.73%,0.11% and 1.42%,7.11% and 0%,43.78% and 63.79%,87.5% and 75.68%,99.89% and 98.58%,,
N#Cc1ccnc(Nc2cc(C3CCN(C4COC4)CC3)cc(N3CCC(F)(F)C3)n2)c1,,4.08% and 0.7%,73.7% and 38.46%,0.23% and 0.69%,4.31% and 3.64%,60.62% and 56.36%,69.39% and 90.8%,99.77% and 99.31%,22.22% and 60.84%,
CC(C)(O)c1cnc(N2C[C@@]3(CCC[C@](C)(Cn4cnc5ccc(C#N)cc54)C3)OC2=O)cn1 [GSK2798745],,2.32% and 3.45%,86.2% and 69.4%,0% and 1.28%,5.88% and 4.97%,16.75% and 31.68%,97.55% and 73.02%,100% and 98.72%,11.48% and 27.16%,
COc1cc2nc(N3CCN(C(=O)COc4c(OC)cccc4C(C)C)CC3)nc(N)c2cc1OC.Cl.Cl,28% and 11%,16% and 15%,76% and 78%,2% and 3%,1% and 0%,18%,71% and 88%,97% and 96%,6%,11% and 12%

# Same assay, conditions: human, 48 h, 1 µM, compound concentration 1 uM
row,SMILES,Total Cell Count
1,COc1cc2nc(N3CCN(C(=O)COc4c(OC)cccc4C(C)C)CC3)nc(N)c2cc1OC.Cl.Cl,930 and 737

# Same assay, conditions: human, 48 h, 10 µM, compound concentration 10 uM
SMILES,Population Apoptotic (%),Population Fragmented Nuclei (%),Population Healthy Nuclei (%),Population Hoechst High Intensity Objects (%),Population Membrane Permeable-Phenotype (%),Population Mitochondria Different-Phenotype (%),Population Mitotic Cells (%),Population Normal (%),Population Pyknosed Nuclei (%),Total Cell Count
C=CC(=O)Nc1cc(Nc2nccc(-n3cc(CN(C)C)c(-c4ccccc4)n3)n2)c(OC)cc1N1CCOCC1 [LAZERTINIB],50% and 19.23%,1.89% and 5.38%,64.67% and 34.62%,0%,9.27% and 0%,73.66% and 40%,50% and 80.77%,100%,33.44% and 60%,317 and 130
N#Cc1ccnc(Nc2cc(C3CCN(C4COC4)CC3)cc(N3CCC(F)(F)C3)n2)c1,88.68% and 82.35%,5.62% and 11.71%,14.98% and 13.66%,0.37% and 0.49%,5% and 3.57%,,11.32% and 17.65%,99.63% and 99.51%,79.4% and 74.63%,268 and 206
CC(C)(O)c1cnc(N2C[C@@]3(CCC[C@](C)(Cn4cnc5ccc(C#N)cc54)C3)OC2=O)cn1 [GSK2798745],12.84% and 15.85%,2.45% and 0.91%,82.72% and 61.64%,0.14% and 0%,8.39% and 0.74%,44.41% and 40%,87.16% and 84.15%,99.86% and 100%,14.83% and 37.44%,
COc1cc2nc(N3CCN(C(=O)COc4c(OC)cccc4C(C)C)CC3)nc(N)c2cc1OC.Cl.Cl,31% and 30%,18% and 17%,56% and 59%,41% and 46%,3% and 1%,48% and 49%,68% and 69%,58% and 53%,25% and 23%,660 and 430

# Same assay, conditions: human, 48 h, 10 µM, compound concentration 10 uM
row,SMILES,Population Tubulin-Different-Phenotype (%)
1,COc1cc2nc(N3CCN(C(=O)COc4c(OC)cccc4C(C)C)CC3)nc(N)c2cc1OC.Cl.Cl,56% and 38%
